Source: ChEMBL document CHEMBL1127348, “3-Amino-5,5-dimethylhexanoic acid. Synthesis, resolution, and effects on carnitine acyltransferases” (J Med Chem, 1994)
Values belong to the molecule of their own block, whether it stands above or below them.

Experiments:
[1] = biological target: T1, Carnitine O-palmitoyltransferase 2, mitochondrial (Rattus norvegicus, UniProt P18886); test: Tested against neonatal rat cardiac myocyte carnitine palmitoyltransferase 2
T1 sequence (P18886 whole entry): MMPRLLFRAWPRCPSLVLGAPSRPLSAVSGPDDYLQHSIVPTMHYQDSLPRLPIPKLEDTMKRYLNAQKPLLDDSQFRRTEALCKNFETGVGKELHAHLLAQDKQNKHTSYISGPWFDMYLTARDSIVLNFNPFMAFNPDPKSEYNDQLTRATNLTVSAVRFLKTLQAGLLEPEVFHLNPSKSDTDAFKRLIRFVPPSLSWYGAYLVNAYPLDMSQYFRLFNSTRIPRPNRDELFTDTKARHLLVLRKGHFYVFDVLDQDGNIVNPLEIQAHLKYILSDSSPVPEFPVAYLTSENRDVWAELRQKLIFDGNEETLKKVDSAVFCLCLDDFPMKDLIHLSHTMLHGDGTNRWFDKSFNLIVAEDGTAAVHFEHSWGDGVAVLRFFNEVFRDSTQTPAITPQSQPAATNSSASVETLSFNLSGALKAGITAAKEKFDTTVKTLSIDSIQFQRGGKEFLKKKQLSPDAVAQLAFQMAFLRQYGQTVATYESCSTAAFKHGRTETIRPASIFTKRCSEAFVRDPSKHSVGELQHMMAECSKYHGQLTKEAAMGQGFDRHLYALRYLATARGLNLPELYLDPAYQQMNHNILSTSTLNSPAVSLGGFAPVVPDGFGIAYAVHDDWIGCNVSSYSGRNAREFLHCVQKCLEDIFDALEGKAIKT

[2] = biological target: T2, Carnitine O-palmitoyltransferase 1, muscle isoform (Rattus norvegicus, UniProt Q63704); test: Tested against neonatal rat cardiac myocyte carnitine palmitoyltransferase 1
T2 sequence (Q63704 whole entry): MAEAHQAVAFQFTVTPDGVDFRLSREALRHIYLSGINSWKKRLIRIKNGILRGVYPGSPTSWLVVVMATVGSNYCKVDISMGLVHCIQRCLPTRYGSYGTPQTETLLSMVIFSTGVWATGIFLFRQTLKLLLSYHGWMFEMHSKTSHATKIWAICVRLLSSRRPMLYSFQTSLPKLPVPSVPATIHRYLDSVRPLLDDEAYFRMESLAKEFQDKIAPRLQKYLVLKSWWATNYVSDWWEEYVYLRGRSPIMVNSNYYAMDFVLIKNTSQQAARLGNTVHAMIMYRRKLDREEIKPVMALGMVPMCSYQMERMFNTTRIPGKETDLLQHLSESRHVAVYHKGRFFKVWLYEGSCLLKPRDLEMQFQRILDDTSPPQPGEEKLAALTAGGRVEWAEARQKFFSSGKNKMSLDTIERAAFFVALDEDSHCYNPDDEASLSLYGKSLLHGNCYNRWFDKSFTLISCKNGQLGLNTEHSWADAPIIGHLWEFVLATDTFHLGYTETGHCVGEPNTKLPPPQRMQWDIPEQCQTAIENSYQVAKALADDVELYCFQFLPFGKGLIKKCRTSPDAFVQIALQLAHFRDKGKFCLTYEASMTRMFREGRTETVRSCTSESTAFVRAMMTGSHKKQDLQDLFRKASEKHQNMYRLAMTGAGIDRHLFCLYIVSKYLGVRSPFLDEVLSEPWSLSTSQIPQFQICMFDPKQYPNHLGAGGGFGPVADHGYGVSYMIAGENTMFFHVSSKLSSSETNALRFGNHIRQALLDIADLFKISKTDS

[3] = biological target: T3, Carnitine O-palmitoyltransferase 1, liver isoform (Rattus norvegicus) (UniProt P32198); test: Percent inhibition was measured on rat liver carnitine palmitoyltransferase at 5 uM
T3 sequence (whole entry): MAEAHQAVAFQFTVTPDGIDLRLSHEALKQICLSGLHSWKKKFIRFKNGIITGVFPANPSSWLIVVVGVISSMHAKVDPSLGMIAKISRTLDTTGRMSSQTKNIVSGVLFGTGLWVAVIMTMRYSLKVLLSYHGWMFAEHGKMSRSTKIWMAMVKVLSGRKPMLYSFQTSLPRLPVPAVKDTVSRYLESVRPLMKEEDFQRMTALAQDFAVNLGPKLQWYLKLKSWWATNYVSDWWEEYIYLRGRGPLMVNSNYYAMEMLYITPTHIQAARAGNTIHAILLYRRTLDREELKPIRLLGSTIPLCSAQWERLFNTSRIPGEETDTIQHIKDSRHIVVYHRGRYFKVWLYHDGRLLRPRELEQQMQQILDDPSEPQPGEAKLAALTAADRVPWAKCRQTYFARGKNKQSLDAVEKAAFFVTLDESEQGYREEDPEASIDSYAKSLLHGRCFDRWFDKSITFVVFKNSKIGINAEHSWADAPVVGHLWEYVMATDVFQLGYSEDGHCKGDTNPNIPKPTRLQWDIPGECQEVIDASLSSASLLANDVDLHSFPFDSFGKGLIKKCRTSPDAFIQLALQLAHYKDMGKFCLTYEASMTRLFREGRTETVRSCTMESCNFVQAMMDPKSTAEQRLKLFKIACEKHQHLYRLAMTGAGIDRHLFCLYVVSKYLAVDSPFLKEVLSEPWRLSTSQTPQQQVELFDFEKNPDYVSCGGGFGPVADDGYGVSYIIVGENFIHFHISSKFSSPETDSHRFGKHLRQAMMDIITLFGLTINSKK

[4] = biological target: T2, Carnitine O-palmitoyltransferase 1, muscle isoform; test: Tested against neonatal rat cardiac myocyte carnitine palmitoyltransferase 1; no effect
[5] = substrate: C[N+](C)(C)CC(N)CC(=O)[O-]; test: (§1) Kinetic constants tested against pigeon breast carnitine acyltransferase; conditions: Columba livia
Summary of the method: (§2)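 Purified pigeon breast CAT, 25 °C, 1 mL. Reverse: 100 mM MOPS, 5 mM EDTA, 0.25 mM CoASH; started with varying D,L-acetylcarnitine; read at 232 nm. Inhibitor at 0, 5.00 or 10.00 mM final; points mean of 2–5 determinations; nonlinear regression fit.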

[6] = substrate: C[N+](C)(C)C[C@H](O)CC(=O)[O-]; test: as §1; conditions: Columba livia; summary of the method: as §2

Molecule: CC(C)(C)C[C@H](O)CC(=O)O
Ki [1]: 2200 µM

Molecule: CC(C)(C)CC(O)CC(=O)O (configuration not stated)
Ki [2]: 3600 µM | Ki [1]: 2800 µM

Molecule: CC(C)(C)CC(N)CC(=O)O (configuration not stated)
Ki [4]: Not Active | Ki [1]: 20000 µM

Molecule: C[N+](C)(C)C[C@H](O)CC(=O)[O-] [LEVOCARNITINE]
Ki [2]: 100 µM | Ki [1]: 100 µM

B1: Carnitine O-acetyltransferase (Homo sapiens), P43155 (protein)
chain: MLAFAARTVVKPLGFLKPFSLMKASSRFKAHQDALPRLPVPPLQQSLDHYLKALQPIVSEEEWAHTKQLVDEFQASGGVGERLQKGLERRARKTENWLSEWWLKTAYLQYRQPVVIYSSPGVMLPKQDFVDLQGQLRFAAKLIEGVLDFKVMIDNETLPVEYLGGKPLCMNQYYQILSSCRVPGPKQDTVSNFSKTKKPPTHITVVHNYQFFELDVYHSDGTPLTADQIFVQLEKIWNSSLQTNKEPVGILTSNHRNSWAKAYNTLIKDKVNRDSVRSIQKSIFTVCLDATMPRVSEDVYRSHVAGQMLHGGGSRLNSGNRWFDKTLQFIVAEDGSCGLVYEHAAAEGPPIVTLLDYVIEYTKKPELVRSPLVPLPMPKKLRFNITPEIKSDIEKAKQNLSIMIQDLDITVMVFHHFGKDFPKSEKLSPDAFIQMALQLAYYRIYGQACATYESASLRMFHLGRTDTIRSASMDSLTFVKAMDDSSVTEHQKVELLRKAVQAHRGYTDRAIRGEAFDRHLLGLKLQAIEDLVSMPDIFMDTSYAIAMHFHLSTSQVPAKTDCVMFFGPVVPDGYGVCYNPMEAHINFSLSAYNSCAETNAARLAHYLEKALLDMRALLQSHPRAKL
Km [5]: 3800 µM | Km [6]: 300 µM

Next, values leading:

Ki [1]: 6700 µM
Molecule: CC(C)(C)C[C@@H](O)CC(=O)O

inhibition [3]: 64%
Molecule: C[N+](C)(C)CC(N)CC(=O)[O-] (configuration not stated)

inhibition [3]: 15%
Molecule: CC(=O)NC(CC(=O)[O-])C[N+](C)(C)C (configuration not stated)
